# The list is not random: actives were taken first. Their share in the collection is about 3.8%.
# RGS4 inh: human RGS4 inhibition; HEK293 M3R/RGS4 inducible, Fluo-4 calcium flux; active compounds read high; triggered by carbachol at its EC20; B-score at 10 µM; hit rate 0.45% among 310,000; AID 463165;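 active = B-score, a plate-corrected calcium signal, over three deviations above library mean, with baseline fluorescence within five deviations of library mean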;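 note: RGS4 expression induced by doxycycline in cells with stable M3 receptor; B-score is computed from the integrated fluorescence ratio over baseline after carbachol; higher B-score means a larger calcium signal and so more RGS4 inhibition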
# Target sequence (P49798 whole entry, looked up): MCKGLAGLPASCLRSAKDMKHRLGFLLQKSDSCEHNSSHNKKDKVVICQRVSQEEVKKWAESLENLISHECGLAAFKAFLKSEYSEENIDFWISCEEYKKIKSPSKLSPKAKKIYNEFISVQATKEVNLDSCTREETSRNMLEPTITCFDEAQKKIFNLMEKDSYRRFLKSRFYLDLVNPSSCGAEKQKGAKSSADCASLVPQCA
# MrgX1 antagonist: antagonists of human MrgX1 receptor; Q96LB2; MRGX1-HEK293 calcium flux, Fluo-4, BAM8-22 antagonism; active compounds read low; B-score at 10 µM; hit rate 1.3% among 310,000; AID 588676;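 active = calcium-response B-score plate-corrected more than 3 library SD below zero, starting fluorescence within 5 deviations, no agonist response on first addition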;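 note: peak minus trough fluorescence over baseline after final BAM8-22 challenge near maximal dose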
# Target sequence (Q96LB2 whole entry, looked up): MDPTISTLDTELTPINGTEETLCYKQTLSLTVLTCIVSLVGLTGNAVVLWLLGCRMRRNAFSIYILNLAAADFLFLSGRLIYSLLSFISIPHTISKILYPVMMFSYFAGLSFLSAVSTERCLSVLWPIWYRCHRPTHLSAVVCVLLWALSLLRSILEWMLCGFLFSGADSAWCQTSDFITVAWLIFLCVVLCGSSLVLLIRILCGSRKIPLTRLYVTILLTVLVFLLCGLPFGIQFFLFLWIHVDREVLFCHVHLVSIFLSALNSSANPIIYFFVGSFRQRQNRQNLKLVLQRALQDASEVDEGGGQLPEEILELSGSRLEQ
# Lipid droplet: modulators of hepatic lipid droplet formation; AML12 mouse hepatocytes, oleate lipid droplets, BODIPY imaging; inhibition, % at 6.5 µM; hit rate 0.4% among 240,000; AID 1656;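 active = lipid droplet intensity inhibited by at least 50%, with more than 500 cells counted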
#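 material = mouse AML12 hepatocyte cell line, fixed after treatment | also added = 100 µM oleic acid challenge | doses = compound at 6.5 µM only | schedule = overnight exposure | technique = Image-based BODIPY and DAPI two-channel analysis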
# RGS4 pot: potentiators or activators of RGS4; B-score at 10 µM; AID 463111; HEK293 M3R/inducible RGS4, carbachol calcium flux Fluo4; active compounds read low; hit rate 0.92% among 310,000;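 active = B-score of the integrated calcium signal more than 4 SD below the library mean, with starting fluorescence not abnormally high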;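 note: negative B-score means reduced calcium response which marks RGS4 activation or potentiation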
#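 Reagent: ECmax carbachol challenge; Test system: M3R-expressing HEK293 line, RGS4 induced by doxycycline; Schedule: overnight RGS4 induction, 30 min dye load 37 °C, 20 min compound RT; Detection: calcium dye Fluo4 fluorescence; Read-out: Agonist-evoked peak-minus-minimum fluorescence over baseline, integrated ratio, B score.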
# MrgX1 PAM: allosterically activates human MrgX1 receptor signaling | Q96LB2 | MrgX1-HEK293, Fluo-4 calcium flux, FDSS; active compounds read high | B-score at 10 µM | hit rate 0.63% among 310,000 | AID 588675;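 active = plate-corrected calcium response at least 3 library SD above typical, normal starting fluorescence, not activating the receptor alone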;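 note: compound read alongside a low EC10 to EC30 dose of BAM8-22 agonist; peak minus trough fluorescence over baseline measured at the second addition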
# MrgX1 ag: agonists of human MrgX1 receptor; Q96LB2; hit rate 0.44% among 310,000; AID 588627; MrgX1-HEK293 cells, Fluo-4 calcium fluorescence, agonist mode; active compounds read high; B-score at 10 µM;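 active = calcium response B-score plate-corrected fluorescence ratio at least 3 library SD, with starting fluorescence B-score inside 5 SD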
#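 Test system: HEK293 cells stably expressing human MrgX1 receptor; Input: fifteen thousand cells per well; Dosing: compound delivered in addition one of three; Schedule: overnight seeding, then 1 h dark dye loading; Technique: Fluo-4 NW calcium fluorescence; Measure: B-scored fluorescence response ratio; Controls: positive and negative controls per plate.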
# MrgX1 allo conf: human MrgX1 positive allosteric modulation, re-confirmation; shares compounds with MrgX1 PAM; MrgX1-HEK293, Fluo-4 calcium fluorescence, FDSS; activation (ratio percentage), % at 10 µM; hit rate 13% among 1,200; AID 602413;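 active = ratio at least 3 SD above the weak peptide control, stable starting fluorescence, no direct agonism earlier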;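 note: compound followed by low BAM8-22 agonist challenge near EC20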
# MrgX1 ant reconf: confirmation of human MrgX1 receptor antagonists; MrgX1-HEK293, BAM8-22 calcium flux, Fluo-4; active compounds read low; shares compounds with MrgX1 antagonist; remaining BAM8-22 calcium response % of control (active compounds read low), % at 10 µM; hit rate 19% among 2,300;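 active = remaining agonist calcium response no higher than 100% minus 3 SD of agonist-only control wells, with starting fluorescence near control levels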;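 note: agonist BAM8-22 given at a near maximal EC90 to ECmax level; peak minus minimum fluorescence divided by baseline after agonist addition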
# HEK293 Ca flux: MrgX1 antagonist counter-screen hit in parental HEK293 cells; fluorescence ratio F(max-min)/F0 at 10 µM; Fluo-4 calcium fluorescence, FDSS; hit rate 2% among 4,000; AID 624111; shares compounds with MrgX1 antagonist;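 active = duplicate-averaged calcium fluorescence ratio at least three times the standard deviation of buffer wells, a nonspecific response in parental cells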
# HEK293 Ca counter: counter-screen for MrgX1 allosteric activators: effect in parental HEK293 cells | shares compounds with MrgX1 antagonist | parental HEK293 calcium flux, Fluo-4 fluorescence ratio; active compounds read high | fluorescence ratio F(max-min)/F0 at 10 µM | hit rate 0.4% among 4,000;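 active = calcium fluorescence ratio, averaged over duplicates, at least 3 SD of the buffer-well ratio, meaning a nonspecific response in receptor-free cells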;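 note: untransfected parental HEK293 lacking MrgX1 used as counterscreen for MrgX1 allosteric activators; fluorescence change taken during the second addition on a kinetic imager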
# HEK293 Ca cntr2: MrgX1 activator counter-screen hit in parental HEK293 cells; shares compounds with MrgX1 antagonist; hit rate 8.7% among 4,000; Fluo-4 calcium fluorescence (FDSS); active compounds read high; fluorescence ratio F(max-min)/F0 at 10 µM;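 active = calcium fluorescence ratio at least three times the spread of buffer wells, meaning a non-specific response in parental cells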
# An asterisk follows results filed as active; i = inactive; . = no result given.
SMILES,RGS4 inh,MrgX1 antagonist,Lipid droplet,RGS4 pot,MrgX1 PAM,MrgX1 ag,MrgX1 ant reconf,HEK293 Ca flux,HEK293 Ca counter,HEK293 Ca cntr2,others
O=C(CN1CC(c2ccccc2)CC1=O)Nc1ccc(F)cc1 (centres undefined),i,-10*,18,i,i,i,i,i,i,i,
O=C1NC(=O)C(=Cc2ccc3c(c2)OCO3)C(=O)N1,i,i,14,i,i,i,.,.,.,.,
CCOc1cc2c(cc1OCC)-n1cccc1C(c1ccc(OC(F)F)cc1)NC2 (centres undefined),i,-10*,3,i,i,i,42%*,i,i,i,
c1ccc(CNCCc2ccc3c(c2)OCO3)nc1,i,i,5,i,i,i,.,.,.,.,
COc1ccc(C(=O)CN2CCOCC2)cc1F,i,-5.2*,.,i,i,i,i,i,i,i,
CCCCCn1c(=O)c(C(=O)NCc2ccc(Cl)cc2)c(O)c2ccccc21,i,i,-2,i,8.8*,i,.,i,49*,i,MrgX1 allo conf=i
CCCC1=C(C(=O)OCC)C2(C(=O)Nc3ccccc32)C(C#N)=C(N)O1 (centres undefined),i,-4.6*,.,i,i,i,i,i,i,i,
CSc1ccc(C(=O)C2CCCN(Cc3cc4ccccc4[nH]3)C2)cc1 (centres undefined),i,-5.1*,0,-7.1*,i,i,79%*,i,i,i,
C/C(=N\N1CCCCCC1)c1c(O)n(-c2ccc(C)cc2)c(=O)[nH]c1=O,i,i,-8,i,i,i,.,.,.,.,
Cc1nnc(SCc2nc3ccccc3c(=O)n2-c2ccccc2Cl)n1N,i,-8.2*,6,i,i,i,82%*,i,i,i,
CN1CCc2nc(SCc3cccc(Br)c3)c(C#N)cc2C1,i,-4.7*,-39,i,i,i,i,i,i,i,
O=C1NC(=O)C(CCc2ccccn2)(Cc2ccc3c(c2)OCO3)C(=O)N1CCc1ccccc1 (centres undefined),i,-5.2*,-20,i,i,i,i,i,i,i,
CCCC(=O)c1ccc(CP(=O)(OCC)OCC)o1,i,i,-6,i,i,i,.,.,.,.,
CC(C)CCNC(=O)c1c(N)n(Cc2ccc3c(c2)OCO3)c2nc3ccccc3nc12,i,i,.,i,i,i,.,.,.,.,
CN1C(=O)C(=Cc2ccc(N3CCOCC3)o2)C(=O)N(C)C1=S,i,i,7,i,i,i,.,.,.,.,
Nc1ccc([As](=O)(O)O)cc1,i,-6*,-5,i,i,i,i,i,i,i,
Cc1ccccc1CCNCc1cc2cccc(C)c2[nH]c1=O,i,i,0,i,i,i,.,.,.,.,
O=C(CCc1nnc2ccc(NCc3ccccc3Cl)nn12)N1CCC2(CC1)OCCO2,i,i,0,i,i,i,.,.,.,.,
N[C@@]1(C(=O)O)CC[C@@H](C(=O)O)C1,.,i,.,.,i,i,.,.,.,.,
COC(=O)C(O)(c1ccc(N(C)C(=O)c2ccc(Cl)c(Cl)c2)cc1)C(F)(F)F (centres undefined),i,-7.8*,1,i,i,i,i,i,i,i,
COc1ccc(C(=O)Oc2cccc3cccnc23)cc1S(=O)(=O)N1CCOCC1,i,-6*,1,i,i,i,i,i,i,i,
CCOC(=O)C1=C(N)OC2=C(C(=O)CCC2)C12C(=O)N(CC(N)=O)c1ccccc12 (centres undefined),i,i,.,i,i,i,.,.,.,.,
COC(=O)C1=C(c2cc3ccccc3o2)C[C@@H]2CC[C@H]1N2C(=O)NCCCOC(C)C,i,i,.,i,i,i,.,.,.,.,
CCCCCn1c(=O)c(C(=O)NC(C)c2ccccc2)c(O)c2ccccc21 (centres undefined),i,-4.8*,-7,i,i,i,i,i,i,i,
COc1ccc(C(=O)N2CCOCC2)cc1S(=O)(=O)N1CCC(C)CC1,i,i,0,i,i,i,.,.,.,.,
SMILES,RGS4 inh,MrgX1 antagonist,Lipid droplet,RGS4 pot,MrgX1 PAM,MrgX1 ag,MrgX1 ant reconf,HEK293 Ca flux,HEK293 Ca counter,HEK293 Ca cntr2,others
COc1cc(OC)c(OC)cc1CNCCc1ccc2c(c1)OCO2,i,i,-16,i,i,i,.,.,.,.,
O=C1CC2OCC=C3CN4CCC56c7cc([N+](=O)[O-])ccc7N1C5C2C3CC46 (centres undefined),i,i,3,i,i,i,.,.,.,.,
Cc1ccc2c(c1)N(C(=O)CCC(=O)N1CCC3(CC1)OCCO3)CCO2,i,i,-14,i,i,i,.,.,.,.,
C=CCN1C(=O)C2(C(C(=O)OCC)=C(N)Oc3ccccc32)c2c1c1ccccc1oc2=O (centres undefined),i,i,-2,i,24*,i,.,i,i,i,MrgX1 allo conf=33%*
CC(C)CNC(=O)c1c(N)n(Cc2ccc3c(c2)OCO3)c2nc3ccccc3nc12,i,-6*,14,i,i,i,i,i,i,54*,
C[N+]1(C)C2CC(OC(=O)[C@H](CO)c3ccccc3)CC1C1OC12 (some centres undefined),.,i,.,.,i,i,.,.,.,.,
Cc1cc([N+](=O)[O-])c(Cl)cc1NC(=O)C(C)C,i,i,-1,i,i,i,.,.,.,.,
COC(=O)c1ccc(NC(=O)CSc2nc3ccc(N4C(=O)C5C6C=CC(C6)C5C4=O)cc3s2)cc1 (centres undefined),i,-7.4*,-23,i,i,i,55%*,i,i,i,

# Compound activity deposited in PubChem by several laboratories.
